Source: BindingDB's records for doi:10.1016/j.bmcl.2007.12.018 (Novartis Institute For Biomedical Research, 2008)

Biological target: RAC-alpha serine/threonine-protein kinase (Homo sapiens, UniProt P31749)
Assay: Inhibition of phosphorylation of T308-PKB in human U87MG cells by ELISA
Procedure, shortened: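 Cell capture ELISA for phospho-T308 PKB in U87MG cells; IC50 determined.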

Chain of RAC-alpha serine/threonine-protein kinase (P31749 whole entry): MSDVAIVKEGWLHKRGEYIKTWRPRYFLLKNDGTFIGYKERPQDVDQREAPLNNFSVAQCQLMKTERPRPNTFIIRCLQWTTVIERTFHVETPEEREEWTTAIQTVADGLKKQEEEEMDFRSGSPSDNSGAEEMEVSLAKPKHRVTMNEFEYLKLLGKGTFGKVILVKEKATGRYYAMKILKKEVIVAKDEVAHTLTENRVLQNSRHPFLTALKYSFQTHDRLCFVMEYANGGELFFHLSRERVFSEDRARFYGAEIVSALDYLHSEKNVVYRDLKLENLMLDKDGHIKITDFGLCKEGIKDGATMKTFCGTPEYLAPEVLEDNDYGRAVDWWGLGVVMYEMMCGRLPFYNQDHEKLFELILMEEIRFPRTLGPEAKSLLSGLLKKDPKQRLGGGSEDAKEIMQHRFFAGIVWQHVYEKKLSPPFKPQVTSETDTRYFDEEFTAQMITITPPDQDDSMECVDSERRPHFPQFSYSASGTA

| IC50 [nM] | Compound |
| --- | --- |
| 33 | Cn1c(=O)n(-c2ccc(C(C)(C)C#N)cc2)c2c3cc(C#Cc4cccnc4)ccc3ncc21 |
| 45 | Cc1nc2cnc3ccc(C#Cc4cccnc4)cc3c2n1-c1ccc(C(C)C#N)cc1 (centres undefined) |
| 77 | Cc1nc2cnc3ccc(C#Cc4cccnc4)cc3c2n1-c1ccc(CC#N)cc1 |
| 138 | CCc1nc2cnc3ccc(C#Cc4cccnc4)cc3c2n1-c1ccc(CC#N)cc1 |
